Screens deposited in PubChem by several laboratories.
DSG3 Ab inh – inhibitors of pemphigus antibody binding to DSG3, primary screen, biochemical, bead-based, flow cytometry, scFv-GFP; Desmoglein-3 (Homo sapiens), P32926; 310,000 compounds, 0.48% hits; binding (percent of control), % at 10 µM; DSG3-coupled beads, scFv-anti-DSG3-GFP binding; hits give low values; AID 588358, 2011;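 active means binding more than 3 SD below its plate's average and above zero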;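 further: hits lower antibody fragment binding to DSG3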
MEKK2 WT-MEK5 – modulators of MEK5 binding to wildtype MEKK2, primary screen, biochemical, multiplex bead flow cytometry, Alexa488-MEK5 | binding response (% of control), % at 10 µM | AID 1531, 2009 | Mitogen-activated protein kinase kinase kinase 2 (Homo sapiens), Q9Y2U5 | 290,000 compounds, 1.1% hits | Alexa488-MEK5 binding to MEKK2 WT; actives lie on both sides; in the data active means binding response below about 67% or above about 130%
MEKK2mut PB1 HTS – MEK5 binding signal on mutant MEKK2 PB1, primary screen, biochemical, multiplex bead flow cytometry, Alexa488-MEK5 | Alexa488-MEK5 binding to MEKK2 mutant | percent response, % at 10 µM | 290,000 compounds, 0.35% hits | AID 1530, 2009; in the data active means percent response above about 24%, passing the limit was not always enough
UBC13 polyUb – UBC13 polyubiquitin chain formation inhibitors, primary screen, biochemical, TR-FRET, uHTS | 330,000 compounds, 0.47% hits | Ubiquitin-conjugating enzyme E2 N (Homo sapiens), P61088 | inhibition, % at 20 µM; in the data active means inhibition above about 45%, passing the limit was not always enough
Target sequence (P61088 whole entry, looked up): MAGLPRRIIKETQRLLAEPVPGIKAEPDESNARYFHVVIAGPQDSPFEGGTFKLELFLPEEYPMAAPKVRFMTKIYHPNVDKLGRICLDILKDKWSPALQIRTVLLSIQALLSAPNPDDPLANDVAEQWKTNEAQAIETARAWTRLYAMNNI
Apaf1 inhib – inhibitors of human Apaf-1 apoptosome, primary screen, biochemical, DEVD-Rh110 fluorescence, uHTS | reconstituted apoptosome caspase-3 activity | inhibition, % at 20 µM | Apoptotic protease-activating factor 1 (Homo sapiens), O14727 | 330,000 compounds, 0.71% hits; active means inhibition of at least 40% at 20 µM;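 further: plate controls were DMSO wells for no effect and DEVD-CHO caspase inhibitor wells for full effect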
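Assay system: Apoptosome proteins | Medium: pH 7.5 Hepes buffer with CHAPS, BSA, DTT | Also added: Cytochrome c and DEVD-Rh110 substrate | Times: 30 min plus 50 min, RT | Detection: Rhodamine 110 fluorescence at Ex 480/Em 540 nm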
MEKK3 PB1 HTS – modulators of MEKK3-MEK5 PB1 binding, primary screen, biochemical, wildtype MEKK3, multiplex bead flow cytometry, Alexa488-MEK5. bead-based flow cytometry, Alexa488-MEK5 binding to MEKK3; actives lie on both sides; 0 = blocked by unlabeled MEK5, 100 = vehicle. binding response (% of control), % at 10 µM. 290,000 compounds, 1.4% hits. AID 1529, 2009;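 active means binding response more than 3 SD above or below the average of its plate-row segment, actives on both sides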;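 further: Alexa488 bead fluorescence after subtracting the streptavidin-only scavenger bead signal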
MEKK2wt confirm – modulators of MEK5 binding to wildtype MEKK2, confirmation, biochemical, single concentration, multiplex bead flow cytometry; shares compounds with MEKK3 PB1 HTS; Alexa488-MEK5 binding to MEKK2 WT; actives lie on both sides; binding response (% of control), % at 10 µM; 5,900 compounds, 2.4% hits; AID 1892, 2009; in the data active means binding response below about 16% or above about 210%; inactive means in between
MEKK2mut confirm – mutant MEKK2 PB1-MEK5 binding signal retest – biochemical, single concentration, multiplex bead flow cytometry, confirmation; Alexa488-MEK5 binding to MEKK2 mutant; AID 1893, 2009; percent response, % at 10 µM; 5,900 compounds, 2% hits; shares compounds with MEKK3 PB1 HTS; in the data active means percent response mostly above about 71%, no sharp cut-off; inactive means mostly below about 38%;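 further: higher means compound restores mutant binding toward wildtype level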
MEKK3 confirm – MEKK3 wild-type PB1 binding to MEK5, inhibitors, confirmation, biochemical, bead multiplex flow cytometry, single concentration, wildtype. AID 1894, 2009. shares compounds with MEKK3 PB1 HTS. Alexa488-MEK5 binding to MEKK3; hits give low values. binding response (% of control), % at 10 µM. 5,900 compounds, 1.8% hits;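 active means binding response below 72% of control, or above a set upper limit, though filed actives all read lower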;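 further: 100% = DMSO only wells and 0% = binding blocked by excess unlabeled MEK5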
An asterisk follows results filed as active; [ ] = remark or other dose. Shown are actives, neighbours in structure and some others; about 3.2% of the full set was active somewhere.

CCCNC(=O)NC(=O)COc1c(F)c(F)cc(F)c1F was read as MEKK2 WT-MEK5 98.0, MEKK2mut PB1 HTS 13.0, UBC13 polyUb 4.2, Apaf1 inhib -0.9 and MEKK3 PB1 HTS 97.0.
Screening Cc1ccc(NC(=O)CN(C)S(=O)(=O)c2cccc3cccnc23)c(C)c1 returned DSG3 Ab inh 78.7, MEKK2 WT-MEK5 109.0, MEKK2mut PB1 HTS 27.0, UBC13 polyUb -9.0, Apaf1 inhib 14.7, MEKK3 PB1 HTS 134.0*, MEKK2wt confirm 110.0, MEKK2mut confirm 9.0 and MEKK3 confirm 107.0.
For Cc1ccc(S(=O)(=O)c2cccc(S(=O)(=O)N3CCOCC3)c2)cc1S(=O)(=O)N1CCOCC1 the results were MEKK2 WT-MEK5 2.0*[inhibitor], MEKK2mut PB1 HTS -15.0, UBC13 polyUb 6.4, Apaf1 inhib -0.3, MEKK3 PB1 HTS 2.0*[inhibitor], MEKK2wt confirm 97.0, MEKK2mut confirm -8.0 and MEKK3 confirm 95.0.
`COc1cc(/C=N/N=C(N)N)ccc1OCc1ccccc1Cl` gave DSG3 Ab inh 111.4, MEKK2 WT-MEK5 229.0*, MEKK2mut PB1 HTS 35.0, UBC13 polyUb 54.5*, Apaf1 inhib 34.3, MEKK3 PB1 HTS 117.0, MEKK2wt confirm 189.0, MEKK2mut confirm 41.0 and MEKK3 confirm 101.0.
O=[N+]([O-])c1ccc(-c2nc(Nc3cccc(O)c3)c3ccccc3n2)cc1 was read as DSG3 Ab inh 101.2, MEKK2 WT-MEK5 146.0*, MEKK2mut PB1 HTS 19.0, UBC13 polyUb 8.8, Apaf1 inhib 13.7, MEKK3 PB1 HTS 112.0, MEKK2wt confirm 120.0, MEKK2mut confirm 4.0 and MEKK3 confirm 102.0.
For CCN(CC)C(=O)C(=O)Nc1ccc(F)c(Cl)c1 the results were DSG3 Ab inh 95.7, MEKK2 WT-MEK5 88.0, MEKK2mut PB1 HTS -7.0, UBC13 polyUb 0.2, Apaf1 inhib -10.8, MEKK3 PB1 HTS 75.0*[inhibitor], MEKK2wt confirm 103.0, MEKK2mut confirm -1.0 and MEKK3 confirm 102.0.
CC1=NN(c2ccccc2)C(=O)/C1=C/c1ccc[nH]1 was read as DSG3 Ab inh 101.8, MEKK2 WT-MEK5 106.0, MEKK2mut PB1 HTS -1.0, UBC13 polyUb -35.0, Apaf1 inhib -138.2 and MEKK3 PB1 HTS 105.0.
`CC(C)Oc1ccc(/C(O)=C2/C(=O)C(=O)N(CCN3CCNCC3)C2c2cccc([N+](=O)[O-])c2)cc1` (stereo not drawn) gave DSG3 Ab inh 99.5, MEKK2 WT-MEK5 120.0, MEKK2mut PB1 HTS 5.0, UBC13 polyUb -9.9, Apaf1 inhib -7.3 and MEKK3 PB1 HTS 113.0.
For Cc1ccc(C(=O)NNC(=O)C2CCN(S(=O)(=O)c3ccc(Cl)cc3)CC2)cc1 the results were DSG3 Ab inh 95.9, MEKK2 WT-MEK5 101.0, MEKK2mut PB1 HTS 2.0, UBC13 polyUb 40.4, Apaf1 inhib 2.5 and MEKK3 PB1 HTS 103.0.
`CC1(C)S[C@@H]2[C@H](NC(=O)[C@H](N)c3ccccc3)C(=O)N2[C@H]1C(=O)OC1OC(=O)c2ccccc21` (stereo partly drawn) gave DSG3 Ab inh 110.5, UBC13 polyUb 0.5 and Apaf1 inhib -7.0.
CCN(Cc1ccccc1)c1ccc(/C=N/NC(=S)NC(C)C)cc1 was read as DSG3 Ab inh 103.6, MEKK2 WT-MEK5 82.0, MEKK2mut PB1 HTS -1.0, UBC13 polyUb 7.6, Apaf1 inhib 11.5, MEKK3 PB1 HTS 59.0*[inhibitor], MEKK2wt confirm 146.0, MEKK2mut confirm 19.0 and MEKK3 confirm 107.0.
`CCCCCC(=O)N1C[C@@H](O)[C@H](n2cc(C3CC3)nn2)C[C@@H]1c1ccc(C)cc1` gave DSG3 Ab inh 97.0.
`CC(C)c1cc(C(=O)Nc2cc(Br)ccc2O)no1` gave DSG3 Ab inh 99.8, MEKK2 WT-MEK5 94.0, MEKK2mut PB1 HTS -4.0, UBC13 polyUb 2.7, Apaf1 inhib -1.1 and MEKK3 PB1 HTS 96.0.
`COC(=O)CN(C#N)c1nc(C)cc(C)n1` gave DSG3 Ab inh 79.7, MEKK2 WT-MEK5 112.0, MEKK2mut PB1 HTS 1.0, UBC13 polyUb 2.3, Apaf1 inhib -3.8, MEKK3 PB1 HTS 133.0*, MEKK2wt confirm 102.0, MEKK2mut confirm -1.0 and MEKK3 confirm 102.0.
`COc1cccc(C2CC(c3cccs3)=NN2S(C)(=O)=O)c1OC` (stereo not drawn) gave DSG3 Ab inh 122.3, MEKK2 WT-MEK5 55.0, MEKK2mut PB1 HTS -8.0, UBC13 polyUb -4.8, Apaf1 inhib 4.0 and MEKK3 PB1 HTS 86.0.
For CN(C(=O)Cc1c(C(=O)O)n(C)c2ccccc12)c1ccc(Cl)cc1 the results were DSG3 Ab inh 96.9, MEKK2 WT-MEK5 105.0, MEKK2mut PB1 HTS 4.0, UBC13 polyUb -1.3, Apaf1 inhib 1.8 and MEKK3 PB1 HTS 102.0.
For CCN(CC(=O)Nc1c(F)cccc1F)C(=O)C1CCN(C(=O)c2ccc(F)cc2)CC1 the results were DSG3 Ab inh 100.5, UBC13 polyUb -4.4 and Apaf1 inhib 6.4.
`Cc1cccc(Cn2cc(/C=C/[N+](=O)[O-])c3ccccc32)c1` gave DSG3 Ab inh 95.8, MEKK2 WT-MEK5 57.0*[inhibitor], MEKK2mut PB1 HTS -11.0, UBC13 polyUb 2.9, Apaf1 inhib -1.7, MEKK3 PB1 HTS 86.0, MEKK2wt confirm 90.0, MEKK2mut confirm -7.0 and MEKK3 confirm 100.0.
